# How the values were obtained:
# CEM-SS [1] = assay: Inhibitory activity against the HIV-1-induced cytopathic effect in CEM-SS cell line; assay type: functional, cell-based; conditions: Homo sapiens
# How it was run: (§1)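 XTT cytoprotection assay. CEM-SS cells were seeded at 5×10^3 per well and infected at a multiplicity that gave complete killing of virus control wells by day 6. Isolates were pretitered to equivalent infection. Serial half-log dilutions of compound were tested in triplicate. After 6 days at 37 °C, XTT (1 mg/mL) with phenazine methosulfate (6.12 µg/mL) was added for 4 h and read at 450 nm. Concentrations in µM were based on estimated number-average molecular weights.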
# CEM-SS [2] = assay: Inhibitory activity against the cytopathic effect of HIV-2 MS strain in CEM-SS cells; assay type: functional, cell-based; conditions: Homo sapiens; how it was run: as §1
# Homo sapiens [3] = organism: Homo sapiens; assay: Inhibitory activity against the HIV-1-induced cytopathic effect in Macrophage; assay type: functional, organism-based
# How it was run: (§2)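 Fresh human peripheral blood lymphocytes and macrophages were isolated by Ficoll-Hypaque centrifugation. They were infected with clinical HIV-1 isolates cultured from patient peripheral blood lymphocytes, then treated with the polymers. Inhibition of HIV replication was reported as IC50.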
# CEM-SS [4] = assay: Inhibitory activity against the cytopathic effect of HIV-2 G910-6(AZT-res) strain in CEM-SS cells; assay type: functional, cell-based; conditions: Homo sapiens; how it was run: as §1
# CEM-SS [5] = assay: Inhibitory activity against the cytopathic effect of HIV-2 ROD strain in CEM-SS cells; assay type: functional, cell-based; conditions: Homo sapiens; how it was run: as §1
# CEM-SS [6] = assay: Inhibitory activity against the cytopathic effect of HIV-1 IIIB strain in CEM-SS cells; assay type: functional, cell-based; conditions: Homo sapiens; how it was run: as §1
# CEM-SS [7] = assay: Inhibitory activity against the cytopathic effect of HIV-1 LAV strain in CEM-SS cells; assay type: functional, cell-based; conditions: Homo sapiens; how it was run: as §1
# CEM-SS [8] = assay: Inhibitory activity against the cytopathic effect of HIV-2 A17 (pyridinone-res) strain in CEM-SS cells; assay type: functional, cell-based; conditions: Homo sapiens; how it was run: as §1
# CEM-SS [9] = assay: Inhibitory activity against the cytopathic effect of HIV-1 RFstrain in CEM-SS cells; assay type: functional, cell-based; conditions: Homo sapiens; how it was run: as §1
# Homo sapiens [10] = organism: Homo sapiens; assay: Inhibitory activity against the HIV-1-induced cytopathic effect in fresh human peripheral blood lymphocytes; assay type: functional, organism-based; how it was run: as §2
# MT2 = assay: Inhibitory activity against the HIV-1-induced cytopathic effect in MT-2 cell line; assay type: functional, cell-based; conditions: Homo sapiens
# Homo sapiens [11] = organism: Homo sapiens; assay: Inhibitory activity against the HIV-1-induced cytopathic effect in human peripheral blood lymphocytes; assay type: functional, organism-based; how it was run: as §2
IC50 (CEM-SS [1]) [nM],IC50 (CEM-SS [2]) [nM],IC50 (Homo sapiens [3]) [nM],IC50 (CEM-SS [4]) [nM],IC50 (CEM-SS [5]) [nM],IC50 (CEM-SS [6]) [nM],IC50 (CEM-SS [7]) [nM],IC50 (CEM-SS [8]) [nM],IC50 (CEM-SS [9]) [nM],IC50 (MT2) [nM],IC50 (Homo sapiens [11]) [nM],Structure (SMILES),IC50 (Homo sapiens [10]) [nM]
80,140,150,100,250,80,40,600,170,800,–,Cn1cnc2c(ncn2C2O[C@H](COP(=O)(O)O)[C@@H](O)[C@H]2O)c1=S (stereo partly drawn),30
10,30,2,20,30,10,30,80,50,160,30,Cn1c(N)nc2c(ncn2[C@@H]2O[C@H](CO)[C@@H](OP(=O)(O)O)[C@H]2O)c1=S,–

Structure (SMILES),IC50 (CEM-SS [1]) [nM],IC50 (CEM-SS [2]) [nM],IC50 (Homo sapiens [3]) [nM],IC50 (CEM-SS [4]) [nM],IC50 (CEM-SS [5]) [nM],IC50 (CEM-SS [6]) [nM],IC50 (CEM-SS [7]) [nM],IC50 (CEM-SS [8]) [nM],IC50 (CEM-SS [9]) [nM],IC50 (MT2) [nM],IC50 (Homo sapiens [11]) [nM],IC50 (Homo sapiens [10]) [nM]
Cc1cn([C@H]2C[C@H](N=[N+]=[N-])[C@@H](CO)O2)c(=O)[nH]c1=O [ZIDOVUDINE],2,30,400,> 1000,5,2,4,5,30,6,–,20

# Reference: ChEMBL document CHEMBL1128517, “Unusual single-stranded polyribonucleotides as potent anti-HIV agents” (J Med Chem, 1995)
